Source: ChEMBL document CHEMBL3994572, “Antiviral Triterpenes from the Twigs and Leaves of Lyonia ovalifolia” (J Nat Prod, 2016)

What was measured:
[1] = tested on: Human alphaherpesvirus 1; experiment: Antiviral activity against Herpes simplex virus-1 F VR 733 infected in African green monkey Vero cells assessed as inhibition of virus-induced cytopathic effect; format: functional; conditions: Human alphaherpesvirus 1, Strain F ATCC VR 733, Vero
Method in brief: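 Vero cells (2.5 × 10^4/well) were seeded for 24 h, then the medium was removed. Cells were infected with HSV-1 at 100 TCID50 for 2 h, then given graded compound concentrations. Incubation continued until control CPE reached 4+. Runs were in triplicate, repeated at least three times. IC50 is the minimal concentration inhibiting 50% of CPE, by Reed and Muench.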

[2] = Cytotoxicity against African green monkey Vero cells assessed as growth inhibition after 48 hrs; format: cell-based; conditions: chlorocebus sabaeus, read-out: TC50
Method in brief: (§1)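 Vero or MDCK cells (2.5 × 10^4/well) were seeded for 24 h, then exposed to graded compound concentrations. After 48 h at 37 °C and 5% CO2, cytotoxicity was scored by CPE. TC50 was calculated by Reed and Muench analysis.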

[3] = Selectivity index, ratio of TC50 for African green monkey Vero cells to IC50 for Herpes simplex virus-1 F VR 733 infected in African green monkey Vero cells; format: toxicity; conditions: read-out: Selectivity Index
Method in brief: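 Vero cells (2.5 × 10^4/well) seeded 24 h, medium removed, infected with HSV-1 at 100 TCID50 for 2 h, then graded compound concentrations added until control CPE reached 4+. IC50 = minimal concentration inhibiting 50% CPE (Reed and Muench); triplicate, at least three separate experiments. […] SI = TC50/IC50.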

[4] = tested on: Influenza A virus; experiment: Antiviral activity against Influenza A virus A/95-359 infected in MDCK cells assessed as inhibition of virus-induced cytopathic effect; format: functional, cell-based; conditions: A/95-359, MDCK
Method in brief: (§2)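 MDCK cells (2.5 × 10^4/well) seeded 24 h, PBS-washed, infected with influenza A/95-359 at 100 TCID50 for 2 h, then exposed to graded compound concentrations until control CPE reached 4+. IC50 = minimal concentration inhibiting 50% of CPE (Reed and Muench); triplicate, at least three separate experiments. […] SI = TC50/IC50.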

[5] = Cytotoxicity against MDCK cells assessed as growth inhibition after 48 hrs; format: cell-based, Canis lupus familiaris; conditions: dog, read-out: TC50; method in brief: as §1
[6] = Selectivity index, ratio of TC50 for MDCK cells to IC50 for Influenza A virus (A/95-359) infected in MDCK cells; format: toxicity, cell-based; conditions: dog, read-out: Selectivity Index; method in brief: as §2
[7] = tested on: Coxsackievirus B3; experiment: Antiviral activity against Coxsackievirus B3 infected in African green monkey Vero cells assessed as inhibition of virus-induced cytopathic effect; format: functional; conditions: Enterovirus B
Method in brief: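 Vero monolayers were infected with Cox B3 at 100 TCID50 and allowed 2 h adsorption at 37 °C. They were then washed with PBS and kept at 37 °C in MEM with 2% FBS, with or without graded concentrations of test compounds. Read-out was CPE.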

[8] = Selectivity index, ratio of TC50 for African green monkey Vero cells to IC50 for Coxsackievirus B3 infected in African green monkey Vero cells; format: toxicity; conditions: read-out: Selectivity Index
Method in brief: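 Vero monolayers infected with 100 TCID50 Coxsackie B3 virus, 2 h adsorption at 37 °C, PBS-washed, then held in MEM plus 2% FBS at 37 °C with graded compound concentrations. […] SI = TC50/IC50.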

SMILES | IC50 [1] [µM] | CC50 at 48 h [2] [µM] | selectivity ratio [3] | IC50 [4] [µM] | CC50 at 48 h [5] [µM] | selectivity ratio [6] | IC50 [7] [µM] | selectivity ratio [8]
C[C@H](CC[C@H](O)C(C)(C)O)[C@H]1CC[C@@]2(C(=O)O)[C@@H]3CCC4=C(CC[C@@H](O)C4(C)C)C[C@H]3CC[C@]12C | 11.1 | 48.1 to 57.7 | 5.2 | 4.8 | 19.3 | 4 | 4.8 | 10
CC(=O)OC[C@H]1O[C@@H](O[C@@H]2CC=C3C[C@H]4CC[C@]5(C)[C@@H]([C@H](C)CC[C@H](O[C@@H]6OC[C@H](O)[C@H](O)[C@H]6O)C(C)(C)O)CC[C@@]5(C(=O)O)[C@@H]4CC[C@H]3C2(C)C)[C@H](O)[C@@H](O)[C@@H]1O | 19.3 | > 100 | > 5.2 | > 33.3 |  |  | ≥ 33.3 | 
C[C@H](CC[C@H](O[C@@H]1OC[C@H](O)[C@H](O)[C@H]1O)C(C)(C)O)[C@H]1CC[C@@]2(C(=O)O)[C@@H]3CC[C@H]4C(=CC[C@@H](O[C@@H]5OC[C@H](O)[C@H](O)[C@H]5O)C4(C)C)C[C@H]3CC[C@]12C | ≥ 33.3 |  |  | > 33.3 |  |  | ≥ 33.3 | 
CC(=O)OC[C@H]1O[C@@H](O[C@@H]2CC=C3C[C@H]4CC[C@]5(C)[C@@H]([C@H](C)CC[C@H](O)C(C)(C)O)CC[C@@]5(C(=O)O)[C@@H]4CC[C@@H]3C2(C)C)[C@H](O)[C@@H](O)[C@@H]1O | ≥ 33.3 |  |  | > 33.3 |  |  | ≥ 33.3 | 
Cc1cc(CCCOc2c(C)cc(-c3noc(C(F)(F)F)n3)cc2C)on1 [PLECONARIL] |  | 15.4 |  |  |  |  | 0.001 | 15400
C[C@H](CC[C@H](O[C@@H]1OC[C@H](O)[C@H](O)[C@H]1O)C(C)(C)O)[C@H]1CC[C@@]2(C(=O)O)[C@@H]3CCC4=C(CC[C@@H](O[C@H]5OC[C@@H](O)[C@@H](O)[C@@H]5O)C4(C)C)C[C@H]3CC[C@]12C | ≥ 33.3 |  |  | > 33.3 |  |  | ≥ 33.3 | 
C[C@H](CC[C@H](O[C@@H]1O[C@H](CO)[C@@H](O)[C@H](O)[C@H]1O)C(C)(C)O)[C@H]1CC[C@@]2(C(=O)O)C3=C(CC[C@]12C)[C@@]1(C)CC[C@@H](O)C(C)(C)[C@@H]1CC3 | 23.1 | 57.7 | 2.5 | > 33.3 |  |  | ≥ 33.3 | 
C[C@H](CC[C@H](O[C@@H]1OC[C@H](O)[C@H](O)[C@H]1O)C(C)(C)O)[C@H]1CC[C@@]2(C(=O)O)C3=C(CC[C@]12C)[C@@]1(C)CC[C@@H](O[C@@H]2OC[C@H](O)[C@H](O)[C@H]2O)C(C)(C)[C@@H]1CC3 | ≥ 33.3 |  |  | > 33.3 |  |  | ≥ 33.3 | 
Nc1nc2c(ncn2COCCO)c(=O)[nH]1 [ACYCLOVIR] | 0.41 | > 100 | > 244 |  |  |  |  | 
CC(=O)OC[C@H]1O[C@@H](O[C@@H]2CCC3=C(CC[C@@H]4[C@H](CC[C@]5(C)[C@@H]([C@H](C)CC[C@H](O[C@@H]6OC[C@H](O)[C@H](O)[C@H]6O)C(C)(C)O)CC[C@@]45C(=O)O)C3)C2(C)C)[C@H](O)[C@@H](O)[C@@H]1O | ≥ 33.3 |  |  | > 33.3 |  |  | ≥ 33.3 | 
C[C@H](CC[C@H](O[C@@H]1OC[C@H](O)[C@H](O)[C@H]1O)C(C)(C)O)[C@H]1CC[C@@]2(C(=O)O)[C@@H]3CCC4=C(CC[C@@H](O[C@@H]5O[C@H](CO)[C@@H](O)[C@H](O)[C@H]5O)C4(C)C)C[C@H]3CC[C@]12C | ≥ 33.3 |  |  | > 33.3 |  |  | ≥ 33.3 | 
CC(=O)OC[C@H]1O[C@@H](O[C@@H]2CCC3=C(CC[C@@H]4[C@H](CC[C@]5(C)[C@@H]([C@H](C)CC[C@H](O)C(C)(C)O)CC[C@@]45C(=O)O)C3)C2(C)C)[C@H](O)[C@@H](O)[C@@H]1O | ≥ 33.3 |  |  | > 11.1 | 48.1 |  | ≥ 33.3 | 
